Source: PubChem BioAssay AID493050 (Broad Institute, 2011)
Several values for one entry are separate records, joined by “and”; a condition that tells them apart may be missing. Equal entries are not always repeated. Activity calls are given as the source filed them.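 How the source made its calls: active means viability falling with dose, half-maximal potency at or under ten times the top valid dose; inconclusive means flat partial loss of viability, or an unreliable curve fit; inactive means the rest, including a rising signal.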

Tested on: not listed separately
Experiment: viability loss in HRASV12 DRD fibroblasts, dose response, cell-based, DRD BJ fibroblasts, dry powder, set 2 (AID 493050)
Conditions: DRD (HRASV12 BJ) fibroblasts viability, Alamar Blue, 48 h; at 48 µM (top of the series)
Outline: (§1)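 Times: 48 h compound treatment, ~16 h dye incubation / Test system: DRD BJ fibroblasts expressing SV40 ST, dn-p53, cyclin D1, CDK4mut, HRASV12 / Quantity: 1000 cells per well / Signal: Alamar Blue fluorescence at 544/590 nm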

| Compound | activity change, negative = viability loss |
| --- | --- |
| Cc1oc(C)c(C(=O)N2CCN(C(c3ccccc3)c3ccccc3)CC2)c1C | 11.7% (inactive) |
| O=[N+]([O-])c1ccc(CN2CCN(C(c3ccccc3)c3ccccc3)CC2)o1 | -0.32% (inactive) |
| CC(C)c1onc(C(=O)N2CCN(C(c3ccccc3)c3ccccc3)CC2)c1[N+](=O)[O-] | 4.37% (inactive) |
| Cc1ccc(C(=O)N2CCN(C(c3ccccc3)c3ccccc3)CC2)c([N+](=O)[O-])c1 | 15.7% (inactive) |
| Cc1onc(C(=O)N2CCN(C(c3ccncc3)c3ccncc3)CC2)c1[N+](=O)[O-] | 1.3% (inactive) |
| Cc1onc(C(=O)N2CCN(C(c3ccccc3)c3ccccc3)CC2)c1Br | 8.89% (inactive) |
| CC(=O)Nc1c(C(=O)N2CCN(C(c3ccccc3)c3ccccc3)CC2)noc1C | 5.57% (inactive) |
| Cc1onc(C(=O)N2CCN(C(c3ccccc3)c3ccccc3)CC2)c1C | 10.5% (inactive) |
| O=C(c1noc2ccccc12)N1CCN(C(c2ccccc2)c2ccccc2)CC1 | 4.79% (inactive) |
| Cc1onc(C(=O)N2CCN(C(c3ccccn3)c3ccccn3)CC2)c1[N+](=O)[O-] | 3.35% (inactive) |
| Cc1onc(C(=O)N2CCN(C(c3ccccc3)c3ccccc3)CC2)c1NS(C)(=O)=O | 2.79% (inactive) |
| Cc1onc(C(=O)N2CCN(C(c3ccccc3)c3ccccc3)CC2)c1N | 1.23% (inactive) |

Same assay, conditions: DRD (HRASV12 BJ) fibroblasts viability, Alamar Blue, 48 h; at 68 µM (top of the series)

| Compound | activity change, negative = viability loss |
| --- | --- |
| Cc1cc(C(=O)N2CCN(Cc3ccccc3)CC2)no1 | -2.15% (inactive) |
| COc1ccccc1N1CCN(C(=O)c2noc(C)c2[N+](=O)[O-])CC1 | 0.386% (inactive) |
| Cc1onc(C(=O)NCc2ccc(F)cc2)c1[N+](=O)[O-] | 0.881% (inactive) |
| CCOC(=O)N1CCN(C(=O)c2noc(C)c2[N+](=O)[O-])CC1 | 6.53% (inactive) |
| Cc1onc(C(=O)N2CCOCC2)c1[N+](=O)[O-] | 4.86% (inactive) |

Tested on: DRD (HRASV12 BJ) fibroblasts viability, Alamar Blue, 48 h
Experiment: as above
Conditions: not given
Outline: as §1

| Compound | AC50 |
| --- | --- |
| Cc1onc(C(=O)N2CCN(C(c3ccc(F)cc3)c3ccc(F)cc3)CC2)c1[N+](=O)[O-] | 0.226 µM |
| O=C(NCCNC(c1ccccc1)c1ccccc1)c1ccc([N+](=O)[O-])o1 | 8.27 µM |
| Cc1onc(C(=O)N2CCN(C(c3ccccc3)c3ccccc3)CC2)c1[N+](=O)[O-] | 4.75 µM and 1.71 µM |
| COc1ccc(C(c2ccc(OC)cc2)N2CCN(C(=O)c3noc(C)c3[N+](=O)[O-])CC2)cc1 | 1.85 µM |
| Cc1onc(C(=O)N2CCN(C(c3ccc(Cl)cc3)c3ccc(Cl)cc3)CC2)c1[N+](=O)[O-] | 0.107 µM |
| Cc1onc(C(=O)N2CCN(C(c3ccccc3)c3ccc(Cl)cc3)CC2)c1[N+](=O)[O-] (centres undefined) | 0.21 µM |
| O=C(c1ccc([N+](=O)[O-])o1)N1CCCN(C(c2ccccc2)c2ccccc2)CC1 | 46.5 µM |
| Cc1onc(C(=O)N2CCCN(C(c3ccccc3)c3ccccc3)CC2)c1[N+](=O)[O-] | 1.1 µM |
| O=C(c1ccc([N+](=O)[O-])o1)N1CCN(C(c2ccccc2)c2ccccc2)CC1 | 19.4 µM |
| COc1ccc(C(c2ccc(OC)cc2)N2CCN(C(=O)c3ccc([N+](=O)[O-])o3)CC2)cc1 | 8.37 µM |
| Cc1onc(C(=O)NCCNC(c2ccccc2)c2ccccc2)c1[N+](=O)[O-] | 16 µM |
| O=C(c1ccc([N+](=O)[O-])o1)N1CCN(C(c2ccc(F)cc2)c2ccc(F)cc2)CC1 | 13.1 µM |
